According to ChEMBL document CHEMBL1122989, “Quantitative structure-activity relationships in cytokinin agonistic and antagonistic pyrido[2,3-d]pyrimidine derivatives: insights into receptor topology” (J Med Chem, 1985):

Tested on: Nicotiana tabacum
Assay: Effective concentration required for cytokinin activity for producing maximum response of callus yield
Assay type: functional
Settings: not given
How it was run: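 Callus growth assay run without kinetin, with test compounds at several concentrations in basal medium. Medium adjusted to pH 5.6 with 1 N NaOH and autoclaved at 1.0 kg/cm2 for 15 min. Callus yield was the read-out.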

Row | SMILES | E50 [µM]
1 | CSc1nc(Nc2ccc(I)cc2)c2cccnc2n1 | 2.21
2 | CSc1nc(Nc2cccc(O)c2)c2cccnc2n1 | 5.44
3 | CSc1nc(Nc2cccc(F)c2)c2cccnc2n1 | 3.39
4 | CSc1nc(Nc2cc(C)ccc2C)c2cccnc2n1 | 0.96
5 | CSc1nc(Nc2cccc(I)c2)c2cccnc2n1 | 5.2
6 | CCc1cccc(Nc2nc(SC)nc3ncccc23)c1 | 1.91
7 | CSc1nc(Nc2cccc(C#N)c2)c2cccnc2n1 | 2.15
8 | CSc1nc(Nc2ccc(C(=O)O)cc2)c2cccnc2n1 | 12.5
9 | CSc1nc(Nc2ccc(C)c(C)c2)c2cccnc2n1 | 0.92
10 | CSc1nc(Nc2cc(Cl)cc(Cl)c2)c2cccnc2n1 | 0.84
11 | CSc1nc(Nc2cccc(C)c2)c2cccnc2n1 | 1.58
12 | CSc1nc(Nc2cc(C)cc(C)c2)c2cccnc2n1 | 2.82
13 | CSc1nc(Nc2ccc(Cl)cc2Cl)c2cccnc2n1 | 0.95
14 | CSc1nc(Nc2ccccc2C)c2cccnc2n1 | 3.59
15 | CSc1nc(Nc2cccc(Br)c2)c2cccnc2n1 | 2.38

Tested on: not listed separately
Assay: Anticytokinin activity was evaluated by 50% of the callus growth on the medium with kinetin but without anti-cytokinin
Assay type: functional, Nicotiana tabacum
Settings: read-out: I50
How it was run: (§1)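 Test compounds at several concentrations in basal medium containing kinetin; medium adjusted to pH 5.6 with 1 N NaOH and autoclaved at 1.0 kg/cm2 for 15 min. Callus growth was the read-out. I50 (µM) is the concentration giving 50% of the callus growth seen on kinetin medium without anticytokinin.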

Row | SMILES | IC50 [µM]
16 | CCCCCCNc1nc(SC)nc2ncccc12 | 3.33
17 | CSc1nc(Nc2ccc(Cl)cc2)c2cccnc2n1 | 8.51
18 | CSc1nc(NC2CCCCC2)c2cccnc2n1 | 5.65
19 | CCOc1ccc(Nc2nc(SC)nc3ncccc23)cc1 | 5.42
20 | CCc1ccc(Nc2nc(SC)nc3ncccc23)cc1 | 7.15
21 | CSc1nc(NCc2ccccc2)c2cccnc2n1 | 25.2
22 | COc1ccc(Nc2nc(SC)nc3ncccc23)cc1 | 9.42
23 | CSc1nc(NCC(C)C)c2cccnc2n1 | 0.54
24 | CSc1nc(Nc2cccc([N+](=O)[O-])c2)c2cccnc2n1 | 3.55
25 | CSc1nc(Nc2ccc(F)cc2)c2cccnc2n1 | 2.62
26 | C=CCNc1nc(SC)nc2ncccc12 | 0.4
27 | CCCCCCCNc1nc(SC)nc2ncccc12 | 4.07
28 | CCCCC(CC)CNc1nc(SC)nc2ncccc12 (stereo unspecified) | 15.8
29 | COCCNc1nc(SC)nc2ncccc12 | 2.53
30 | CSc1nc(Nc2ccccc2)c2cccnc2n1 | 15.8
31 | CSc1nc(NC2CCCC2)c2cccnc2n1 | 0.49
32 | CCCCCNc1nc(SC)nc2ncccc12 | 0.65
33 | CCCCNc1nc(SC)nc2ncccc12 | 0.27
34 | CSc1nc(Nc2cccc(C(C)=O)c2)c2cccnc2n1 | 13.2
35 | CCC(CC)Nc1nc(SC)nc2ncccc12 | 2.72
36 | CCC(C)Nc1nc(SC)nc2ncccc12 (stereo unspecified) | 0.86
37 | CSc1nc(Nc2ccc(C(C)=O)cc2)c2cccnc2n1 | 8.96
38 | CCOCCNc1nc(SC)nc2ncccc12 | 7.59
39 | CSc1nc(Nc2ccc(C#N)cc2)c2cccnc2n1 | 7.56
40 | CCCNc1nc(SC)nc2ncccc12 | 0.27
41 | CSc1nc(Nc2ccc(Br)cc2)c2cccnc2n1 | 5.75
42 | CSc1nc(NC2CCC2)c2cccnc2n1 | 0.72
43 | CNc1nc(SC)nc2ncccc12 | 2.92
44 | CSc1nc(Nc2cccc(C(=O)O)c2)c2cccnc2n1 | 9.2
45 | CSc1nc(NC2CC2)c2cccnc2n1 | 4.9

Tested on: not listed separately
Assay: Anticytokinin activity was evaluated by 50% of the callus growth on the medium with kinetin but without anti-cytokinin; Insoluble
Assay type: functional, Nicotiana tabacum
Settings: not given
How it was run: as §1

Row | SMILES | I50
46 | CSc1nc(Nc2ccc([N+](=O)[O-])cc2)c2cccnc2n1 | Insoluble
